The target in experiment [1] is Vasopressin V2 receptor (Sus scrofa) (UniProt P32307). In words: Inhibition constant for [3H]LVP binding to medullary membranes of pig kidney. The format is tissue-based. Put shortly: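 V2 receptor affinity measured on pig renal medullary membranes by competition with tritiated LVP, expressed as Kbind. Each determination averages triplicate tests, and the value averages (n) determinations.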

The target in experiment [2] is Vasopressin V2 receptor (Homo sapiens, UniProt P30518). Put plainly: Inhibition constant for vasopressin-stimulated adenylate cyclase of medullary membranes of human kidney. A digest of the protocol: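 Human renal medullary membrane preparations used. Antagonism measured as inhibition of LVP-stimulated adenylate cyclase, expressed as Ki. Only selected analogues tested. Each determination averages triplicate tests, and the value averages (n) determinations.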

Experiment [3] deals with Vasopressin V2 receptor (Rattus norvegicus) (UniProt Q00788). In words: Dose required to lower urine osmolality to 300 mOsm/kg in rat. Put shortly:
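Male rats deprived of food and water overnight to reach a stable hydropenic state (raised plasma vasopressin, urine osmolality ≈1500 mOsm/kg H2O). Antagonist given at varying doses to groups of four rats. Urine volume and osmolality measured. The value is the dose that brings urine osmolality down to 300 mOsm/kg. Each determination averages four rats, and the reported value averages (n) determinations.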

Experiment [4] addresses Vasopressin V2 receptor (Sus scrofa, UniProt P32307). Put plainly: Inhibition constant for vasopressin-stimulated adenylate cyclase of medullary membranes of pig kidney. A digest of the protocol:
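Antagonism measured on pig renal medullary membranes as inhibition of LVP-stimulated adenylate cyclase, expressed as inhibition constant Ki. Each determination averages triplicate tests, and the value averages (n) determinations.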

Structures are written as SMILES. Numbered stars: 1 amine (or outer) side, 2 acyl side, 3 side chain; on linkers, the order of the positions; unused ones are H or OH. Bridge positions count the residues as written; N and C are the ends. Square brackets hold non-standard residues; d marks the D form. Peptide text beside a SMILES is read from it. * marks the point of attachment. X1 = O=C(CC1(S[*:2])CCCCC1)[*:1]; Agmatine = N=C(N)NCCCCN*

Broadly, the Ki is the equilibrium dissociation constant of an inhibitor or competing ligand from its target. Lower therefore signals tighter binding.

Chain of Vasopressin V2 receptor (Homo sapiens, UniProt P30518) (P30518 whole entry): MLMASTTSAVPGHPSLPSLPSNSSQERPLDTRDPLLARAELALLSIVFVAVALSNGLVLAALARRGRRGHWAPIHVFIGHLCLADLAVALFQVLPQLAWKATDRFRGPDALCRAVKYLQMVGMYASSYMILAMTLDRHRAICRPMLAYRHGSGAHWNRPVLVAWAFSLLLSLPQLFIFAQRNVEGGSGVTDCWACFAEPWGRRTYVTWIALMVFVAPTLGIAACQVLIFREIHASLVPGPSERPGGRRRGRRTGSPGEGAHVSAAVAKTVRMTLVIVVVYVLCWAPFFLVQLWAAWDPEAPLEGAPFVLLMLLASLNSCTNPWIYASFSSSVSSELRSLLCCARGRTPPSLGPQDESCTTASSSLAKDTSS
Chain of Vasopressin V2 receptor (Sus scrofa) (P32307 whole entry): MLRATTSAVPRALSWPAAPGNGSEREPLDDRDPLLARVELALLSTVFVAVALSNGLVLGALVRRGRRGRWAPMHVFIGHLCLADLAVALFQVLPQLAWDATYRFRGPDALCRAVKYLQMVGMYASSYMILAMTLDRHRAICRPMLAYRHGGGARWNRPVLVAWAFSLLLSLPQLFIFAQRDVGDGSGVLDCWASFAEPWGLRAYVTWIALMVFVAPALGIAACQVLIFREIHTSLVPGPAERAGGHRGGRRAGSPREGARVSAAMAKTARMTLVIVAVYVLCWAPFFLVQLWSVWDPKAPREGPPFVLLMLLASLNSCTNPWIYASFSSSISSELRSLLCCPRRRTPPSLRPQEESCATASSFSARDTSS
Chain of Vasopressin V2 receptor (Sus scrofa, UniProt P32307) (P32307 whole entry): as above
Chain of Vasopressin V2 receptor (Rattus norvegicus) (Q00788 whole entry): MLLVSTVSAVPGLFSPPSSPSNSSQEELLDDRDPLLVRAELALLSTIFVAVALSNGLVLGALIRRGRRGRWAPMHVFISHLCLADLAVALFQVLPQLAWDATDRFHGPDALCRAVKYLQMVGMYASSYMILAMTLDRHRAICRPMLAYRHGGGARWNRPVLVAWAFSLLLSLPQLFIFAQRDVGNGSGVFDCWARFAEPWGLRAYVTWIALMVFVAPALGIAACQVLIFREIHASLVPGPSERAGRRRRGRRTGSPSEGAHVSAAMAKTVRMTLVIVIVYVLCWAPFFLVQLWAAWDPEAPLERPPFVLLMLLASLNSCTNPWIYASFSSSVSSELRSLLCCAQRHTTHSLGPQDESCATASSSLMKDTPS

In turn, `CCOc1ccc(C[C@H]2NC(=O)CC3(CCCCC3)SSC[C@H](C(=O)N[C@H](CCCCN)C(N)=O)NC(=O)[C@@H](CC(N)=O)NC(=O)[C@H](C(C)C)NC(=O)[C@@H](Cc3ccccc3)NC2=O)cc1` had a K bind in experiment [1] of 26 nM. This molecule showed a Ki on Vasopressin V2 receptor [2] of 3.3 nM. Further, the ED300 in experiment [3] came to 0.059 mg/kg.

As to `CCOc1ccc(C[C@H]2NC(=O)CC3(CCCCC3)SSC[C@@H](C(=O)N3CCC[C@H]3C(=O)NCCCCN=C(N)N)NC(=O)[C@H](CC(N)=O)NC(=O)[C@H](C(C)C)NC(=O)[C@H](Cc3ccccc3)NC2=O)cc1` ([dY](Et)FVNCP-Agmatine; linker N-5 via X1), the Ki turned out to be 6 nM on Vasopressin V2 receptor [4] and 3.7 nM at Vasopressin V2 receptor [2].

Source of the values: ChEMBL document CHEMBL1124391, “Structure-activity relationships of novel vasopressin antagonists containing C-terminal diaminoalkanes and (aminoalkyl)guanidines” (J Med Chem, 1989).
